Test results published in ChEMBL document CHEMBL1255250, “Microbicidal properties and cytocidal selectivity of rhesus macaque theta defensins” (Antimicrob Agents Chemother, 2008).
Calls of active or inactive are those of the source. The calls are words filed in the database; no cut-off is given here.

Experiments:
Staphylococcus aureus [1] = test: Microbicidal activity against Staphylococcus aureus 502a; assay type: functional
How it was run: (§1)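 Log-phase organisms (1–2 × 10^6 CFU/ml) were exposed to serially diluted peptide (0.05–10.0 μg/ml final) in 10 mM PIPES, pH 7.4, with 5 mM glucose for 2 h at 37°C. Aliquots were serially diluted 1:10 to 1:10^6 in Trypticase soy or Sabouraud broth and grown 24–48 h at 37°C. MMC was the lowest concentration giving 99.9% viability loss in at least two experiments.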

[2] = Toxicity in human Erythrocyte assessed as concentration required to achieve 3% hemolysis; assay type: cell-based
Escherichia coli [3] = test: Microbicidal activity against Escherichia coli ML35; assay type: functional; how it was run: as §1
Candida albicans [4] = test: Microbicidal activity against Candida albicans 16820; assay type: functional; how it was run: as §1
Staphylococcus aureus [5] = test: Microbicidal activity against Staphylococcus aureus 502a at 5 ug/ml in presence of <= 80 mM NaCl; assay type: functional, organism-based
How it was run: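 S. aureus in log phase was incubated with 5 μg/ml peptide in 10 mM PIPES, pH 7.4, containing increasing NaCl for 2 h at 37°C. Killing was determined by colony counting and expressed as a percentage of killing in buffer alone.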

Candida albicans [6] = test: Microbicidal activity against Candida albicans 16820 using PIPES buffer in presence of NaCl; assay type: functional, organism-based
How it was run: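 Log-phase C. albicans was incubated with peptide in 10 mM PIPES, pH 7.4, supplemented with NaCl, for 2 h at 37°C. Survivors were plated on Sabouraud dextrose agar and counted after 18–24 h at 37°C.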

Staphylococcus aureus [7] = test: Microbicidal activity against Staphylococcus aureus 502a using 10 mM PIPES buffer in presence of 154 mM NaCl; assay type: functional, organism-based
How it was run: (§2)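 Log-phase S. aureus was exposed to increasing peptide concentrations for 2 h at 37°C. Buffer was 10 mM PIPES, Tris-HCl or sodium phosphate, pH 7.4, with or without 154 mM NaCl. Killing was read by colony counting.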

Staphylococcus aureus [8] = test: Microbicidal activity against Staphylococcus aureus 502a using 10 mM Tris-HCl buffer in presence of 154 mM NaCl; assay type: functional, organism-based; how it was run: as §2
Staphylococcus aureus [9] = test: Microbicidal activity against Staphylococcus aureus 502a using 10 mM sodium phosphate buffer in presence of 154 mM NaCl; assay type: functional, organism-based; how it was run: as §2
Staphylococcus aureus [10] = test: Microbicidal activity against Staphylococcus aureus 502a in presence of 1.2 mM Calcium ions; assay type: functional, organism-based
Escherichia coli [11] = test: Microbicidal activity against Escherichia coli ML35 in presence of 1.2 mM Calcium ions; assay type: functional, organism-based
How it was run: (§3)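 Log-phase E. coli ML35 or C. albicans was incubated with increasing peptide concentrations in 10 mM PIPES, pH 7.4. The buffer contained 1.2 mM CaCl2 and 0.8 mM MgCl2, or no added divalent salts. Incubation was 2 h at 37°C, and survivors were counted as colonies.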

Staphylococcus aureus [12] = test: Microbicidal activity against Staphylococcus aureus 502a in presence of 0.8 mM Magnesium ions; assay type: functional, organism-based
Escherichia coli [13] = test: Microbicidal activity against Escherichia coli ML35 in presence of 0.8 mM Magnesium ions; assay type: functional, organism-based; how it was run: as §3
Candida albicans [14] = test: Microbicidal activity against Candida albicans 16820 in presence of 0.8 mM Magnesium ions; assay type: functional, organism-based; how it was run: as §3
Escherichia coli [15] = test: Microbicidal activity against Escherichia coli ML35 at <=8 ug/ml in presence of 10% heat-inactivated human serum; assay type: functional, organism-based
How it was run: (§4)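 Human serum was heat-inactivated at 55°C for 30 min and clarified by centrifugation. E. coli was then exposed to a dose series of peptide in 10 mM PIPES, pH 7.4, with 10% of this serum. Killing was counted as colonies and expressed relative to incubations without serum.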

Escherichia coli [16] = test: Microbicidal activity against Escherichia coli ML35 at 16 ug/ml in presence of 10% heat-inactivated human serum; assay type: functional, organism-based; how it was run: as §4
Escherichia coli [17] = test: Microbicidal activity against Escherichia coli ML35 assessed as induction of cytoplasmic membrane permeabilization at 1 ug/ml; assay type: functional, organism-based
How it was run: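 Log-phase E. coli ML35 (1–2 × 10^6 CFU/ml) was incubated with peptide (0–8 μg/ml final) in 10 mM PIPES, pH 7.4, containing 3 mM ONPG. ONPG hydrolysis was followed at 405 nm for 60 min. The rate was taken as the highest kinetic slope and corrected for peptide inhibition of β-galactosidase measured cell-free.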

[18] = Inhibition of beta-galactosidase in cell-free system assessed as inhibition of o-nitrophenyl-beta-d-galactopyranoside hydrolysis
[19] = target: Beta-galactosidase (Escherichia coli) (UniProt Q8VNN2); test: Inhibition of Escherichia coli ML35 Beta-galactosidase assessed as inhibition of o-nitrophenyl-beta-d-galactopyranoside hydrolysis at 4 ug/ml
[20] = Toxicity in human Erythrocyte assessed as hemolysis at 100 ug/ml; assay type: cell-based
How it was run: (§5)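 Erythrocytes from EDTA-anticoagulated human donor blood were washed in PBS or PiBS containing 4 mM EDTA, then resuspended without EDTA at 2% (vol/vol). Cells were incubated with peptide (0.3–100 μg/ml final) for 1 h at 37°C, with or without 10% autologous serum. Supernatant A405 was expressed relative to 1% Nonidet P-40 lysis.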

[21] = Toxicity in human Erythrocyte assessed as hemolysis at 100 ug/ml in presence of 10% serum; assay type: cell-based; how it was run: as §5
Hs68 [22] = test: Cytotoxicity against human HS68 cells at <=100 ug/ml by MTT assay in presence of 0.4% FBS; assay type: cell-based
How it was run: (§6)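 HS68 fibroblasts were grown in DMEM with 10% FBS and penicillin/streptomycin at 37°C and 5% CO2. Cells were seeded at 5 × 10^3 per well for 18 h. Medium was then switched to antibiotic-free DMEM with 0.4% or 10% FBS, as each line states, and peptide was added at 0–100 μg/ml for 1 h at 37°C. Wells were refed with growth medium and read by MTT in triplicate against no-peptide wells.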

Hs68 [23] = test: Cytotoxicity against human HS68 cells at 100 ug/ml in presence of 10% FBS by MTT assay; assay type: cell-based; how it was run: as §6
Hs68 [24] = test: Cytotoxicity against human HS68 cells at 50 ug/ml by MTT assay in presence of 10% FBS; assay type: cell-based; how it was run: as §6
[25] = Selectivity index, ratio of MMC for Staphylococcus aureus 502a to hemolytic activity for human erythrocytes
Candida albicans [26] = test: Microbicidal activity against Candida albicans 16820 assessed as log reduction in microbial count at 10 ug/ml using PIPES buffer

Beta-galactosidase (Escherichia coli), sequence (Q8VNN2 whole entry, looked up): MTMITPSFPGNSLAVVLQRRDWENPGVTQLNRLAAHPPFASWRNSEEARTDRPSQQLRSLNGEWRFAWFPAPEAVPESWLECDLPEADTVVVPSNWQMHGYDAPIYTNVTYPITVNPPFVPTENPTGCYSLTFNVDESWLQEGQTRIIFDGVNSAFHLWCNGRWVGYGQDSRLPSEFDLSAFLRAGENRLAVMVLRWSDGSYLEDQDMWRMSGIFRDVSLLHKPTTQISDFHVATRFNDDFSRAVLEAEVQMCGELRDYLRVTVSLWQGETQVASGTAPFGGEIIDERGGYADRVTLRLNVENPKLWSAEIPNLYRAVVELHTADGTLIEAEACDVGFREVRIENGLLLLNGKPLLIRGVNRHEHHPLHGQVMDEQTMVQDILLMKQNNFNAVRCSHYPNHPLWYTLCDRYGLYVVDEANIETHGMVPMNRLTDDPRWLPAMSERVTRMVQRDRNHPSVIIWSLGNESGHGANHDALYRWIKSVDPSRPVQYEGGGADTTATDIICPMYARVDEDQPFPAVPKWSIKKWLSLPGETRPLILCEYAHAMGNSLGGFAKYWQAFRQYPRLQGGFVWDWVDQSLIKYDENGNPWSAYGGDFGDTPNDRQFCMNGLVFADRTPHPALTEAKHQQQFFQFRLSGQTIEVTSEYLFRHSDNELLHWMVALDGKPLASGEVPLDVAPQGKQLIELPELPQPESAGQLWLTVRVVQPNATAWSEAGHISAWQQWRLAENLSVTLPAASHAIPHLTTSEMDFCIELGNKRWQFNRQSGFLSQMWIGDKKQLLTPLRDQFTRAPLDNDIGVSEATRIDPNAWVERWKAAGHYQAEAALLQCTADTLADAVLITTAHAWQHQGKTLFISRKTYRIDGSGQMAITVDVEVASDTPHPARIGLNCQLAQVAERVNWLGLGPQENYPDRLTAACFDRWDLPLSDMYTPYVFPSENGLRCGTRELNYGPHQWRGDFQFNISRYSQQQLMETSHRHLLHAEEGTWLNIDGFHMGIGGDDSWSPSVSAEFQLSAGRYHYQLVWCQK

CC(C)C[C@H](NC(=O)[C@H](CCCNC(=N)N)NC(=O)CNC(=O)CNC(=O)[C@@H](N)CCCNC(=N)N)C(=O)N[C@H]1CSSC[C@@H](C(=O)N[C@H](C(=O)NCC(=O)N[C@@H](CCCNC(=N)N)C(N)=O)C(C)C)NC(=O)[C@H](C(C)C)NC(=O)[C@@H]2CSSC[C@H](NC(=O)[C@H](Cc3ccc(O)cc3)NC1=O)C(=O)N[C@@H](CCCNC(=N)N)C(=O)N[C@@H](CCCNC(=N)N)C(=O)N[C@@H](CCCNC(=N)N)C(=O)N[C@@H](Cc1ccccc1)C(=O)N2
MMC (Staphylococcus aureus [1]): 0.4 µg/mL | Activity [2]: 0.8 µg/mL | MMC (Escherichia coli [3]): 1 µg/mL | MMC (Candida albicans [4]): 0.8 µg/mL | Activity (Staphylococcus aureus [5]): Active | Activity (Candida albicans [6]): Active | Activity (Staphylococcus aureus [7]): Active | Activity (Staphylococcus aureus [8]): Active | Activity (Staphylococcus aureus [9]): Active | Activity (Staphylococcus aureus [10]): Active | Activity (Escherichia coli [11]): Active | Activity (Staphylococcus aureus [12]): Active | Activity (Escherichia coli [13]): Active | Activity (Candida albicans [14]): inactive | Activity (Escherichia coli [15]): inactive | Activity (Escherichia coli [16]): Active | Activity (Escherichia coli [17]): Active | inhibition [18]: Dose-dependent effect | inhibition [19]: 36% | Activity [20]: Toxic | Activity [21]: Toxic | Activity (Hs68 [22]): Toxic | Activity (Hs68 [23]): Toxic | Activity (Hs68 [24]): Toxic | Selectivity Index [25]: 2 | FC (Candida albicans [26]): >3
